# Compounds with a hit are over-represented: about 3.5% of the library has one in this group of screens.
# MrgX1 ag – agonists of human MrgX1 receptor. actives 0.44% (n = 310,000). AID 588627. Q96LB2. MrgX1-HEK293 cells, Fluo-4 calcium fluorescence, agonist mode; hits give high values. B-score at 10 µM;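 active = calcium response B-score plate-corrected fluorescence ratio at least 3 library SD, with starting fluorescence B-score inside 5 SD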
# Target sequence (Q96LB2 whole entry, looked up): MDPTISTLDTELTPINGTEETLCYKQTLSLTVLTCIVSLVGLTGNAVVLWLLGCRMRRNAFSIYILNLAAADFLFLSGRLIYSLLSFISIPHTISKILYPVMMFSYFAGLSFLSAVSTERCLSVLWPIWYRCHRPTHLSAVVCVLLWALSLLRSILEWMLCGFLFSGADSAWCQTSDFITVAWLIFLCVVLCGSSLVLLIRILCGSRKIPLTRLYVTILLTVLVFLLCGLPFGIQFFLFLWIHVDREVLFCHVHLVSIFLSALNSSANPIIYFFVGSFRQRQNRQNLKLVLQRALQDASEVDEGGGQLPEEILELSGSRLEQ
#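 System – MrgX1-expressing HEK293 cells · Incubation – cells plated overnight, dye loaded 0.5 h 37 °C, 0.5 h room temperature · Technique – kinetic Fluo-4 NW fluorescence of intracellular calcium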
# MrgX1 antag – human MrgX1 receptor antagonism, primary screen. Q96LB2. MRGX1-HEK293 calcium flux, Fluo-4, BAM8-22 antagonism; hits give low values. B-score at 10 µM. actives 1.3% (n = 310,000);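 active = calcium-response B-score plate-corrected more than 3 library SD below zero, starting fluorescence within 5 deviations, no agonist response on first addition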;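 also: peak minus trough fluorescence over baseline after final BAM8-22 challenge near maximal dose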
# MrgX1 allo act – human MrgX1 positive allosteric modulation, primary screen; B-score at 10 µM; Q96LB2; actives 0.63% (n = 310,000); MrgX1-HEK293, Fluo-4 calcium flux, FDSS; hits give high values;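 active = plate-corrected calcium response at least 3 library SD above typical, normal starting fluorescence, not activating the receptor alone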;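 also: compound read alongside a low EC10 to EC30 dose of BAM8-22 agonist; peak minus trough fluorescence over baseline measured at the second addition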
# RGS4 inh – inhibitors of human RGS4; P49798; HEK293 M3R/RGS4 inducible, Fluo-4 calcium flux; hits give high values; triggered by carbachol at its EC20; B-score at 10 µM; actives 0.45% (n = 310,000);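 active = B-score, a plate-corrected calcium signal, over three deviations above library mean, with baseline fluorescence within five deviations of library mean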;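 also: RGS4 expression induced by doxycycline in cells with stable M3 receptor; B-score is computed from the integrated fluorescence ratio over baseline after carbachol; higher B-score means a larger calcium signal and so more RGS4 inhibition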
# Target sequence (P49798 whole entry, looked up): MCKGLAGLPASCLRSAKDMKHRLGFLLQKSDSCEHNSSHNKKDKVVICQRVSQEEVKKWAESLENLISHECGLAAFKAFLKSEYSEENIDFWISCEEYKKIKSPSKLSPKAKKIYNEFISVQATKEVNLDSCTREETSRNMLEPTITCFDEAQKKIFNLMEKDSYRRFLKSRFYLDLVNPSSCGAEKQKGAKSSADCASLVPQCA
# RGS4 pot – RGS4 potentiation or activation. HEK293 M3R/inducible RGS4, carbachol calcium flux Fluo4; hits give low values. B-score at 10 µM. actives 0.92% (n = 310,000). AID 463111;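 active = B-score of the integrated calcium signal more than 4 SD below the library mean, with starting fluorescence not abnormally high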;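 also: negative B-score means reduced calcium response which marks RGS4 activation or potentiation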
#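 Also added: carbachol at ECmax as muscarinic agonist stimulus; Assay system: HEK293 cells with stable M3R and inducible RGS4; Timing: overnight RGS4 induction, 30 min dye load 37 °C, 20 min compound RT; Measured by: Fluo4-AM (2 µM) calcium-flux fluorescence, kinetic read.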
# MrgX1 ant reconf – human MrgX1 receptor antagonism, re-confirmation screen | shares compounds with MrgX1 antag | MrgX1-HEK293, BAM8-22 calcium flux, Fluo-4; hits give low values | remaining BAM8-22 calcium response % of control (hits give low values), % at 10 µM | actives 19% (n = 2,300) | AID 602420;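 active = remaining agonist calcium response no higher than 100% minus 3 SD of agonist-only control wells, with starting fluorescence near control levels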;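 also: agonist BAM8-22 given at a near maximal EC90 to ECmax level; peak minus minimum fluorescence divided by baseline after agonist addition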
# HEK293 Ca flux – counter-screen for MrgX1 antagonists: effect in parental HEK293 cells | shares compounds with MrgX1 antag | Fluo-4 calcium fluorescence, FDSS | fluorescence ratio F(max-min)/F0 at 10 µM | actives 2% (n = 4,000);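 active = duplicate-averaged calcium fluorescence ratio at least three times the standard deviation of buffer wells, a nonspecific response in parental cells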
# HEK293 Ca counter – counter-screen for MrgX1 allosteric activators: effect in parental HEK293 cells | shares compounds with MrgX1 antag | parental HEK293 calcium flux, Fluo-4 fluorescence ratio; hits give high values | fluorescence ratio F(max-min)/F0 at 10 µM | actives 0.4% (n = 4,000) | AID 624114;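 active = calcium fluorescence ratio, averaged over duplicates, at least 3 SD of the buffer-well ratio, meaning a nonspecific response in receptor-free cells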;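 also: untransfected parental HEK293 lacking MrgX1 used as counterscreen for MrgX1 allosteric activators; fluorescence change taken during the second addition on a kinetic imager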
# HEK293 Ca cntr2 – MrgX1 activator counter-screen hit in parental HEK293 cells; shares compounds with MrgX1 antag; Fluo-4 calcium fluorescence (FDSS); hits give high values; fluorescence ratio F(max-min)/F0 at 10 µM; actives 8.7% (n = 4,000);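 active = calcium fluorescence ratio at least three times the spread of buffer wells, meaning a non-specific response in parental cells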
# Active calls of the source: *; i = inactive; nt = no result given.
SMILES,MrgX1 ag,MrgX1 antag,MrgX1 allo act,RGS4 inh,RGS4 pot,MrgX1 ant reconf,HEK293 Ca flux,HEK293 Ca counter,HEK293 Ca cntr2
CCNC(=S)NCc1ccco1,i,-6.2*,i,i,i,i,i,i,i
CCCCSCCCNC(=O)c1ccc(CS(=O)(=O)c2ccccc2OC)o1,i,i,i,i,i,nt,nt,nt,nt
Cc1ccc(NC(=O)Nc2cccnc2)cc1Cl,i,-4.7*,i,i,i,80%*,i,i,i
COC1CCN(C(=O)CC2C(=O)NCCN2CC2CCCCC2)CC1 (centres undefined),i,-5.3*,i,i,i,i,i,i,i
CCc1ccc(NC(=O)CSc2nccn(-c3ccc4c(c3)OCCO4)c2=O)cc1,nt,nt,nt,i,i,nt,nt,nt,nt
CC(/C=C1\SC(=S)N(NS(=O)(=O)c2ccc(C)cc2)C1=O)=C\c1ccccc1,i,-14*,i,i,-7.3*,i,i,i,47*
COc1ccc(-c2nc(C3CCCCC3)c3cc(OC)ccc3n2)cc1,i,-5*,i,i,i,i,i,i,i
CC(C)N=C(N)N=C(N)Nc1ccc(Cl)cc1,i,i,i,nt,nt,nt,nt,nt,nt
Cc1ccc(S(=O)(=O)NCC(c2ccco2)N2CCc3ccccc32)cc1 (centres undefined),i,-5.6*,i,i,i,i,i,i,i
CCNC(=S)Nc1ccc(Cl)cc1,i,-6*,i,i,i,i,i,i,i
CC1=CC(=O)C(C(C)C)=C/C1=N/OS(=O)(=O)c1ccccc1,i,-14*,i,i,-8.2*,i,i,i,i
CC(NC(=O)C1CSC2(C)CCC(=O)N12)c1ccccc1Cl (centres undefined),i,i,i,i,i,nt,nt,nt,nt
O=C(COC(=O)c1ccc(O)cc1O)Nc1cc(-c2ccccc2)nn1-c1ccccc1,i,i,i,i,i,nt,nt,nt,nt
c1ccc(-c2nc(-c3ccncc3)no2)cc1,i,-7.6*,i,i,i,i,i,i,i
CCN(C(=O)CN1C(=O)S/C(=C\c2ccc(F)cc2)C1=O)C1CCS(=O)(=O)C1 (centres undefined),i,i,i,i,i,nt,nt,nt,nt
O=S(=O)(Cc1cc(NCc2ccccc2)nc(-c2ccccn2)n1)c1ccccc1,i,-5.7*,i,i,i,86%*,i,i,i
Cc1ccccc1N(C(=O)Cc1c[nH]c2ccccc12)C(C(=O)NC1CCCCC1)c1ccco1 (centres undefined),i,-16*,i,i,i,i,i,i,i
CN(C)c1ccc(C2N(c3ccc(Cl)cc3)C(=O)C3CCCN32)cc1 (centres undefined),i,-6*,i,i,i,i,i,i,i
COc1cccc(C(=O)NCC2(c3ccccc3)CCCC2)c1,i,i,i,i,i,nt,nt,nt,nt
O=C(Nc1ccccc1)N(Cc1ccccc1)Cc1ccccc1,i,i,i,i,i,nt,nt,nt,nt
CNC(=O)CSc1nnc(-c2cccnc2)n1-c1ccc(C)cc1,i,-5.6*,i,i,i,i,i,i,i
CCC(C)NCCOc1cccc(Br)c1 (centres undefined),i,-5*,i,i,i,i,i,i,i
Cc1cccc(NC(=O)c2cc(NC(=O)c3ccco3)ccc2Cl)n1,i,-4.7*,i,nt,nt,85%*,i,i,i
COC(=O)c1sc(-c2ccc(C(C)(C)C)cc2)cc1NC(=O)c1ccccc1C(=O)O,i,-7.1*,i,i,i,70%*,i,i,100*
c1ccc(Nc2nc3ccccc3n3nnnc23)cc1,i,i,i,i,i,nt,nt,nt,nt
SMILES,MrgX1 ag,MrgX1 antag,MrgX1 allo act,RGS4 inh,RGS4 pot,MrgX1 ant reconf,HEK293 Ca flux,HEK293 Ca counter,HEK293 Ca cntr2
CCC(=O)Nc1c(C(=O)N2CCN(c3ccccn3)CC2)cnn1-c1ccc(C)cc1,i,-7.5*,i,i,i,i,i,i,i
Cc1cc(C)n(CCCNC(=O)c2ccc3c(c2)NC(=O)CS3)n1,i,-8*,i,i,i,i,i,i,i
CCOc1ccc(NCc2cccn2-c2nnc(N3CCC(C(=O)NCCCN4CCCCC4C)CC3)s2)cc1 (centres undefined),i,i,i,i,i,nt,nt,nt,nt
Cc1cccc(CS(=O)(=O)c2nnc([C@H](Cc3ccccc3)NC(=O)OC(C)(C)C)o2)c1,i,i,i,i,i,nt,nt,nt,nt
CN(C(=O)COC(=O)c1cccc(S(=O)(=O)N2CCCCC2)c1)C1CCS(=O)(=O)C1 (centres undefined),i,-6*,i,i,i,i,i,i,i
COCOc1ccc(C=O)c(OCOC)c1,i,i,i,i,i,nt,nt,nt,nt
CCCCn1c(SCC(=O)Nc2cccc(OC)c2)nc2ccc(N3CCOCC3)cc2c1=O,i,-5.2*,i,i,i,i,i,i,i
Cc1ccc(Cl)cc1NC(=O)C(=O)N1CCCCC1,i,i,i,i,i,nt,nt,nt,nt
COc1ccc(OC)c(S(=O)(=O)Nc2ccc(CC(=O)O)cc2)c1,i,-9.2*,i,i,i,i,i,i,i
Cc1ccccc1CSCCNS(C)(=O)=O,i,-5.3*,i,i,i,i,i,i,i
COC(=O)c1ccccc1-c1ccc(C(c2c(C)[nH][nH]c2=O)c2c(C)[nH][nH]c2=O)o1,i,i,i,i,i,nt,nt,nt,nt
CCOc1cc(-c2ccc(N)c(OCC)c2)ccc1N,i,i,i,i,i,nt,nt,nt,nt
CCC(C)Sc1cc(-c2nc3ccc(C)cn3c2NCc2ccccc2)ccc1OC (centres undefined),i,i,i,i,i,nt,nt,nt,nt
CC(=O)N1N=C(c2ccc(C)cc2)OC1c1ccc(Br)cc1 (centres undefined),i,i,i,i,i,nt,nt,nt,nt
O=C(Nc1cccc(F)c1)Nc1ccnn1C1CCN(C(=O)c2cscn2)CC1,i,-7.3*,i,i,i,i,i,i,i

# Compound activity (PubChem BioAssay)
